Test: Toxicity liver stage against HepG2, at 10uM
Type: cell-based
Parameters: test concentration 10 uM, cell line HepG2-A16-CD81EGFP
Details: human, HepG2-A16-CD81EGFP cells; read-out: INHIBITION
Method in brief: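 Uninfected HepG2-A16-CD81EGFP cells, 3 × 10^3 per well, 1536-well, plated on prespotted compound at 10 μM final, parasite-free screening media added to match infected plates; puromycin 10 μM positive, DMSO 0.5% negative; run in parallel with 48 h PbLuc assay at 37 °C, 5% CO2; viability by CellTiter-Glo luminescence, normalized to controls.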

| Compound | cytotoxicity at 10 µM [%] |
| --- | --- |
| CCc1ccc(OCC(O)CN2CCN(CCO)CC2)cc1 (stereo not drawn) | -11.9 |
| NCC(c1cccnc1)N1CCOCC1 (stereo not drawn) | 4.32 |
| CNC(=O)c1cc2ccccc2n1C | 6.84 |
| CC(C)(C)CN1CC[C@H](c2nnc(Cc3c[nH]c4ccccc34)o2)C1 | -3.9 |
| CS(=O)(=O)N1CCN2C(=O)N(C3CCCCC3)C[C@H]2C1 | 7.77 |
| CN(C)[C@H]1C[C@@H](Cc2cc(-c3ccc(F)cc3)on2)C1(C)C | -12.3 |
| COCC(=O)NC[C@H]1C[C@@H]2CCN1C[C@@H]2CN1CCc2ccccc2C1 | -1.33 |
| Cc1ccc(NC(=O)c2ccc(N3CCCCC3)nn2)c(Cl)c1 | -10.7 |
| Cc1cc(=O)[nH]c(-n2nc(C)c(CCC(=O)NCC(C)C)c2C)n1 | 2.28 |
| Cn1cc(C(=O)Nc2ccc(CC(=O)NC3CC3)cc2)nn1 | -7.42 |
| CC(C)N1CCc2ncn(C(C)C)c2C1C(=O)N1CCN(C)CC1 (stereo not drawn) | -0.849 |
| CC1N(CC2CC2)C(=O)COC12CCN(C(=O)c1ccno1)CC2 (stereo not drawn) | 0.104 |
| O=C(c1ccccc1)N1Cc2nccn2CC(Cn2ncccc2=O)C1 (stereo not drawn) | 10.4 |
| CS(=O)(=O)N1CC[C@H]2O[C@H](C(=O)NCc3cccnc3)CC[C@H]21 | -7.24 |
| O=C(c1ncccn1)N1C[C@@H]2COC[C@]2(COCc2cccnc2)C1 | -1.9 |
| CN(C)CCOCC1CN(C(=O)[C@H]2CCCO2)Cc2ccnn2C1 (stereo partly drawn) | -0.422 |
| CN1CCN(C(=O)COCc2nc(-c3ccncc3)no2)CC1 | 14.6 |
| Cn1ccc(NC(=O)CN2CCN(C3CCCC3)C(=O)C2)n1 | 4.31 |
| CN1CCCC(c2nccnc2-c2cccc(Cl)c2)C1 (stereo not drawn) | 3.57 |
| CC1CCN(c2nc(O)cc(C3CC(=O)N(C4CCCCC4)C3)n2)CC1 (stereo not drawn) | 3.81 |
| Cc1cc(C)nc(N2CCC(Cn3cc(C(N)=O)cn3)CC2)n1 | 3.65 |
| Cc1nc(C2CCN(S(C)(=O)=O)CC2)nc(N2CCCC2)c1C | 4.48 |
| CCN1CCN(c2ncc(-c3cc(C)no3)c(-c3ccco3)n2)CC1 | -11 |
| Cc1cc(C)c(CNC(=O)N2CCCN(C(=O)C(C)C)CC2)c(C)c1 | 12.3 |
| Cc1nc(-c2ccccc2)sc1C(=O)N(C1CC1)C1CC(=O)NC1=O (stereo not drawn) | 2.78 |
| CCN(CC)CCn1cc(NC(=O)CNc2ccccc2OC)cn1 | 6.19 |
| CC(C)(NC(=O)Nc1cnn(CC2CCCO2)c1)c1nccs1 (stereo not drawn) | -2.64 |

| Compound | cytotoxicity at 10 µM [%] |
| --- | --- |
| COc1ncc(NCc2cc(C#N)cs2)cc1C(N)=O | 3.8 |
| OC1(CNCc2cnc(N3CCOCC3)nc2)CCCCC1 | -2.41 |
| COc1ccc(N(CCC(N)=O)C(=O)CSc2ccc(F)c(F)c2)cc1 | 4.13 |
| CN1C(=O)c2ccc(NC(=O)CSc3ccc4c(c3)CCC4)cc2C1=O | 0.0636 |
| COc1cc(NC(=O)c2cc(Cl)ccc2F)c(C(=O)N(C)C)cc1OC | -2.61 |
| Cc1cc(CNC2CCc3nc(C(C)C)nn3C2)on1 (stereo not drawn) | 7.61 |
| Cc1nc(CN2CCC(N(C)Cc3noc(C(C)C)n3)C2)oc1C (stereo not drawn) | 4.63 |
| Cc1cccc(OC2CCN(c3nccnc3C#N)CC2)n1 | 1.1 |
| Cc1noc(C)c1CS(=O)(=O)C(C)C(=O)N(C)c1ccccc1 (stereo not drawn) | -1.58 |
| O=C1CN(C(=O)CNC(CC(F)(F)F)c2ccc(F)cc2)CCN1 (stereo not drawn) | 10.4 |
| O=C(c1[nH]c2ccc(Cl)cc2c1Cl)N1CCC2(CC1)OCCO2 | 23.5 |
| Cc1cccc(-c2nc(C)nn2CN2CCC3(CC2)OCCO3)c1 | -13.8 |
| Cc1cc(NC(=O)Cn2ccccc2=O)n(C)n1 | -7.32 |
| Cn1cc(CNCCOc2ccc(F)c(F)c2)c(-c2cccnc2)n1 | -2.53 |
| Cc1nc(C(=O)N2CC[C@@]3(C[C@H](NS(C)(=O)=O)CCO3)C2)cs1 | -72.9 |
| CC(C)CN1C(=O)CO[C@@H]2CN(C(=O)C3CCOCC3)C[C@H]21 | -88.1 |
| CC(C)N1CCO[C@H]2CN(C(=O)c3ccncc3)C[C@H]21 | -74.3 |
| Cc1nc([C@@H]2C[C@@H]3CCN(C(=O)Cc4cccs4)C[C@H]3O2)no1 | 3.27 |
| COC[C@@H]1CC[C@H]2[C@H](CCN2S(=O)(=O)c2cccc(F)c2)O1 | 2.24 |
| Cn1cccc1C(=O)N1CCC2(CC1)CN(c1cncnc1)C(=O)CO2 | 4.35 |
| COc1cccc(N2CCN(Cc3cc(C)cc(F)c3)CC2=O)c1 | 25.9 |
| Cc1cnccc1N1CCCN(C(=O)CCn2ccnc2C)CC1 | -6.32 |
| CN(C)S(=O)(=O)N1CC[C@]2(O)CCN(c3nc4ccccc4s3)C[C@@H]2C1 | -1.82 |
| Cc1oc(-c2cccc(F)c2F)nc1CN(C)CCO | -9.49 |
| CCCc1cc(CN(C)C2CC(C)(C)NC(C)(C)C2)n[nH]1 | -16.7 |
| COc1ccc(NC(=O)CCN2CC=C(c3cnn(C)c3)CC2)c(C)c1 | -4.08 |

From ChEMBL document CHEMBL4513216, “Probing the Open Global Health Chemical Diversity Library for Multistage-Active Starting Points for Next-Generation Antimalarials” (ACS Infect Dis, 2020)
